Data as given in ChEMBL document CHEMBL1126811, “Fluorinated and iodinated dopamine agents: D2 imaging agents for PET and SPECT” (J Med Chem, 1993).

Experiments:
Rattus norvegicus [1] = test: Biodistribution of radioligand [125I]FIDA1 in muscle of rat after 2 minutes after an intravenous injection is given (average of 3 rats); type: ADME, organism-based, Muscle tissue; details: in vivo
Outline: (§1)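 Male Sprague–Dawley rats (225–300 g) were given 0.2 mL saline containing the radioiodinated ligand (8–10 μCi) into the femoral vein under ether anesthesia. They were killed at set times by cardiac excision. Organs were weighed and γ-counted against diluted aliquots of the injected dose and expressed as % dose/organ. Blood and muscle were taken as 7% and 40% of body weight. Three rats were used per point.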

Rattus norvegicus [2] = test: Biodistribution of radioligand [125I]FIDA1 in muscle of rat after 60 minutes after an intravenous injection is given (average of 3 rats); type: ADME, organism-based, Muscle tissue; details: in vivo, 1 h; outline: as §1
Rattus norvegicus [3] = test: Biodistribution of radioligand [125I]FIDA1 in skin of rat after 120 minutes after an intravenous injection is given (average of 3 rats); type: ADME, organism-based, Zone of skin; details: in vivo, 2 h; outline: as §1
Rattus norvegicus [4] = test: Uptake of radioligand [125I]FIDA1 by cerebellum in rat after 120 minutes after an intravenous injection is given (average of 3 rats); type: ADME, organism-based; details: in vivo, 2 h
Outline: (§2)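 Male Sprague–Dawley rats (225–300 g) under ether anesthesia received radioiodinated tracer (8–10 μCi in 0.2 mL saline) into the femoral vein. They were killed by cardiac excision at set times. Cortex, striatum, hippocampus and cerebellum were dissected, weighed and gamma-counted. Results are % dose/gram against diluted injected dose.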

Rattus norvegicus [5] = test: Uptake of radioligand [125I]FIDA1 by cerebellum in rat after 2 minutes after an intravenous injection is given (average of 3 rats); type: ADME, organism-based; details: in vivo; outline: as §2
Rattus norvegicus [6] = test: Uptake of radioligand [125I]-FIDA1 by cortex in rat after 120 minutes after an intravenous injection is given (average of 3 rats); type: ADME, organism-based; details: in vivo, 2 h; outline: as §2
Rattus norvegicus [7] = test: Uptake of radioligand [125I]FIDA1 by cortex in rat after 2 minutes after an intravenous injection is given (average of 3 rats); type: ADME, organism-based; details: in vivo; outline: as §2
Rattus norvegicus [8] = test: Uptake of radioligand [125I]FIDA1 by cortex in rat after 60 minutes after an intravenous injection is given (average of 3 rats); type: ADME, organism-based; details: in vivo, 1 h; outline: as §2
Rattus norvegicus [9] = test: Uptake of radioligand [125I]FIDA1 by striatum in rat after 120 minutes after an intravenous injection is given (average of 3 rats); type: ADME, organism-based; details: in vivo, 2 h; outline: as §2
Rattus norvegicus [10] = test: Uptake of radioligand [125I]FIDA1 by striatum in rat after 2 minutes after an intravenous injection is given (average of 3 rats); type: ADME, organism-based; details: in vivo; outline: as §2
Rattus norvegicus [11] = test: Uptake of radioligand [125I]FIDA1 by striatum in rat after 60 minutes after an intravenous injection is given (average of 3 rats); type: ADME, organism-based; details: in vivo, 1 h; outline: as §2
Rattus norvegicus [12] = test: Biodistribution of radioligand [125I]FIDA1 in blood of rat after 2 minutes after an intravenous injection is given (average of 3 rats); type: ADME, organism-based; details: in vivo; outline: as §1
Rattus norvegicus [13] = test: Biodistribution of radioligand [125I]FIDA1 in blood of rat after 60 minutes after an intravenous injection is given (average of 3 rats); type: ADME, organism-based; details: in vivo, 1 h; outline: as §1
Rattus norvegicus [14] = test: Biodistribution of radioligand [125I]FIDA1 in brain of rat after 120 minutes after an intravenous injection is given (average of 3 rats); type: ADME, organism-based; details: in vivo, 2 h; outline: as §1
Rattus norvegicus [15] = test: Biodistribution of radioligand [125I]FIDA1 in brain of rat after 2 minutes after an intravenous injection is given (average of 3 rats); type: ADME, organism-based; details: in vivo; outline: as §1
Rattus norvegicus [16] = organism: Rattus norvegicus; test: Dissociation constant was determined; type: ADME, organism-based
Outline: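 Rat striatal membrane homogenate (40–60 μg protein) incubated with 125I-labeled ligand ± competitors in 0.2 mL assay buffer, 15 min at 37 °C with stirring. Filtered on protamine-pretreated (0.2%) GF/B filters, washed with cold 50 mM Tris-HCl pH 7.4, gamma-counted. Nonspecific binding defined with 10 μM (+)-butaclamol. Scatchard and competition data fitted by iterative nonlinear least squares.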

Rattus norvegicus [17] = test: Biodistribution of radioligand [125I]FIDA1 in thyroid of rat after 120 minutes after an intravenous injection is given (average of 3 rats); type: ADME, organism-based, Thyroid gland; details: in vivo, 2 h; outline: as §1
Rattus norvegicus [18] = test: Biodistribution of radioligand [125I]FIDA1 in thyroid of rat after 2 minutes after an intravenous injection is given (average of 3 rats); type: ADME, organism-based, Thyroid gland; details: in vivo; outline: as §1
Rattus norvegicus [19] = test: Biodistribution of radioligand [125I]FIDA1 in kidney of rat after 30 minutes after an intravenous injection is given (average of 3 rats); type: ADME, organism-based; details: in vivo, 0.5 h; outline: as §1
Rattus norvegicus [20] = test: Biodistribution of radioligand [125I]FIDA1 in kidney of rat after 60 minutes after an intravenous injection is given (average of 3 rats); type: ADME, organism-based; details: in vivo, 1 h; outline: as §1
Rattus norvegicus [21] = test: Biodistribution of radioligand [125I]FIDA1 in liver of rat after 120 minutes after an intravenous injection is given (average of 3 rats); type: ADME, organism-based; details: in vivo, 2 h; outline: as §1
Rattus norvegicus [22] = test: Biodistribution of radioligand [125I]-FIDA1 in liver of rat after 2 minutes after an intravenous injection is given (average of 3 rats); type: ADME, organism-based; details: in vivo; outline: as §1
Rattus norvegicus [23] = test: Biodistribution of radioligand [125I]-FIDA1 in heart of rat after 120 minutes after an intravenous injection is given (average of 3 rats); type: ADME, organism-based; details: in vivo, 2 h; outline: as §1
Rattus norvegicus [24] = test: Biodistribution of radioligand [125I]FIDA1 in heart of rat after 2 minutes after an intravenous injection is given (average of 3 rats); type: ADME, organism-based; details: in vivo; outline: as §1
Rattus norvegicus [25] = test: Biodistribution of radioligand [125I]FIDA1 in heart of rat after 60 minutes after an intravenous injection is given (average of 3 rats); type: ADME, organism-based; details: in vivo, 1 h; outline: as §1
Rattus norvegicus [26] = test: Biodistribution of radioligand [125I]FIDA1 in kidney of rat after 120 minutes after an intravenous injection is given (average of 3 rats); type: ADME, organism-based; details: in vivo, 2 h; outline: as §1
Rattus norvegicus [27] = test: Biodistribution of radioligand [125I]-FIDA1 in kidney of rat after 2 minutes after an intravenous injection is given (average of 3 rats); type: ADME, organism-based; details: in vivo; outline: as §1
Rattus norvegicus [28] = test: Biodistribution of radioligand [125I]FIDA1 in thyroid of rat after 60 minutes after an intravenous injection is given (average of 3 rats); type: ADME, organism-based, Thyroid gland; details: in vivo, 1 h; outline: as §1
Rattus norvegicus [29] = test: Biodistribution of radioligand [125I]FIDA1 in lung of rat after 120 minutes after an intravenous injection is given (average of 3 rats); type: ADME, organism-based; details: in vivo, 2 h; outline: as §1
Rattus norvegicus [30] = test: Biodistribution of radioligand [125I]FIDA1 in lung of rat after 2 minutes after an intravenous injection is given (average of 3 rats); type: ADME, organism-based; details: in vivo; outline: as §1
Rattus norvegicus [31] = test: Biodistribution of radioligand [125I]FIDA1 in lung of rat after 60 minutes after an intravenous injection is given (average of 3 rats); type: ADME, organism-based; details: in vivo, 1 h; outline: as §1
Rattus norvegicus [32] = test: Biodistribution of radioligand [125I]FIDA1 in liver of rat after 60 minutes after an intravenous injection is given (average of 3 rats); type: ADME, organism-based; details: in vivo, 1 h; outline: as §1
Rattus norvegicus [33] = test: Biodistribution of radioligand [125I]FIDA1 in skin of rat after 60 minutes after an intravenous injection is given (average of 3 rats); type: ADME, organism-based, Zone of skin; details: in vivo, 1 h; outline: as §1
Rattus norvegicus [34] = test: Biodistribution of radioligand [125I]FIDA1 in spleen of rat after 120 minutes after an intravenous injection is given (average of 3 rats); type: ADME, organism-based; details: in vivo, 2 h; outline: as §1
Rattus norvegicus [35] = test: Biodistribution of radioligand [125I]FIDA1 in spleen of rat after 60 minutes after an intravenous injection is given (average of 3 rats); type: ADME, organism-based; details: in vivo, 1 h; outline: as §1
Rattus norvegicus [36] = test: Biodistribution of radioligand [125I]FIDA1 in skin of rat after 2 minutes after an intravenous injection is given (average of 3 rats); type: ADME, organism-based, Zone of skin; details: in vivo; outline: as §1
Rattus norvegicus [37] = test: Uptake of radioligand [125I]FIDA1 by cerebellum in rat after 60 minutes after an intravenous injection is given (average of 3 rats); type: ADME, organism-based; details: in vivo, 1 h; outline: as §2

Dose/organ (Rattus norvegicus [1]) [%] | Dose/organ (Rattus norvegicus [2]) [%] | Dose/organ (Rattus norvegicus [3]) [%] | Dose/g (Rattus norvegicus [4]) [%] | Dose/g (Rattus norvegicus [5]) [%] | Dose/g (Rattus norvegicus [6]) [%] | Dose/g (Rattus norvegicus [7]) [%] | Dose/g (Rattus norvegicus [8]) [%] | Dose/g (Rattus norvegicus [9]) [%] | Dose/g (Rattus norvegicus [10]) [%] | Dose/g (Rattus norvegicus [11]) [%] | Dose/organ (Rattus norvegicus [12]) [%] | Dose/organ (Rattus norvegicus [13]) [%] | Dose/organ (Rattus norvegicus [14]) [%] | Dose/organ (Rattus norvegicus [15]) [%] | Kd (Rattus norvegicus [16]) [nM] | Dose/organ (Rattus norvegicus [17]) [%] | Dose/organ (Rattus norvegicus [18]) [%] | Dose/organ (Rattus norvegicus [19]) [%] | Dose/organ (Rattus norvegicus [20]) [%] | SMILES | further results
11.83 | 1.96 | 0.75 | 0.0016 | 0.16 | 0.0014 | 0.25 | 0.013 | 0.095 | 0.3 | 0.175 | 3.76 | 0.78 | 0.02 | 0.41 | 0.13 | 0.03 | 0.07 | 1.42 | 0.39 | CCN1CCC[C@H]1CNC(=O)c1cc(I)cc(OC)c1OCCF | Dose/organ (Rattus norvegicus [21]): 2.24%; Dose/organ (Rattus norvegicus [22]): 20.46%; Dose/organ (Rattus norvegicus [23]): 0.01%; Dose/organ (Rattus norvegicus [24]): 0.81%; Dose/organ (Rattus norvegicus [25]): 0.03%; Dose/organ (Rattus norvegicus [26]): 0.11%; Dose/organ (Rattus norvegicus [27]): 6.18%; Dose/organ (Rattus norvegicus [28]): 0.04%; Dose/organ (Rattus norvegicus [29]): 0.04%; Dose/organ (Rattus norvegicus [30]): 6.53%; Dose/organ (Rattus norvegicus [31]): 0.14%; Dose/organ (Rattus norvegicus [32]): 7.08%; Dose/organ (Rattus norvegicus [33]): 1.76%; Dose/organ (Rattus norvegicus [34]): 0.01%; Dose/organ (Rattus norvegicus [35]): 0.05%; Dose/organ (Rattus norvegicus [36]): 8.19%; Dose/g (Rattus norvegicus [37]): 0.006%
11.14 | 4.21 | 5.75 | 0.01 | 0.49 | 0.01 | 0.63 | 0.04 | 0.23 | 0.59 | 0.37 | 2.08 | 0.64 | 0.05 | 0.98 | 0.02 | 0.03 | 0.07 | 2.96 | 1.38 | COc1cc(I)cc(C(=O)NC[C@@H]2CCCN2Cc2ccc(F)cc2)c1OC | Dose/organ (Rattus norvegicus [21]): 5.71%; Dose/organ (Rattus norvegicus [22]): 19.41%; Dose/organ (Rattus norvegicus [23]): 0.03%; Dose/organ (Rattus norvegicus [24]): 1.38%; Dose/organ (Rattus norvegicus [25]): 0.06%; Dose/organ (Rattus norvegicus [26]): 0.42%; Dose/organ (Rattus norvegicus [27]): 6.77%; Dose/organ (Rattus norvegicus [28]): 0.03%; Dose/organ (Rattus norvegicus [29]): 0.15%; Dose/organ (Rattus norvegicus [30]): 7.82%; Dose/organ (Rattus norvegicus [31]): 0.32%; Dose/organ (Rattus norvegicus [32]): 10.44%; Dose/organ (Rattus norvegicus [33]): 8.56%; Dose/organ (Rattus norvegicus [34]): 0.05%; Dose/organ (Rattus norvegicus [35]): 0.14%; Dose/organ (Rattus norvegicus [36]): 6.08%; Dose/g (Rattus norvegicus [37]): 0.03%
